# In ChEMBL document CHEMBL1134840, “Synthesis and antiviral activity of novel acyclic nucleoside analogues of 5-(1-azido-2-haloethyl)uracils” (J Med Chem, 2001):
# Legend:
# [1] = test system: Human betaherpesvirus 5; experiment: Antiviral activity against human cytomegalovirus; type: functional, organism-based
# Outline: (§1)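 CPE inhibition and plaque reduction assays in human foreskin fibroblast (HFF) or Vero cells, run under the NIH Antiviral Research Branch program. Virus strains: HCMV AD-169, HSV-2 MS, VZV Ellen. Acyclovir or ganciclovir served as reference drug.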
# [2] = Inhibitory activity against human foreskin fibroblast cell proliferation; type: functional, cell-based
# Outline: (§2)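 Proliferating HFF cells; growth inhibition expressed as IC50. Compounds tested up to top concentrations of 130–310 μM.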
# [3] = Cytotoxicity against human foreskin fibroblast cell proliferation; type: cell-based; details: human foreskin fibroblast cells (proliferating); outline: as §2
# [4] = In vitro cytotoxicity against stationary phase human foreskin fibroblast cells; type: cell-based
# Outline: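 Stationary-phase HFF cells; cytotoxicity read by neutral red uptake and expressed as CC50. Compounds tested up to top concentrations of 240–340 μM.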
# [5] = In vitro cytotoxicity against stationary phase vero cells; type: cell-based; details: chlorocebus sabaeus
# Outline: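 Stationary-phase Vero cells; cytotoxicity read by MTT assay and expressed as CC50. Compounds tested up to top concentrations of 260–620 μM.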
# [6] = test system: Human alphaherpesvirus 3; experiment: In vitro antiviral activity against Varicella zoster virus; type: functional, organism-based; outline: as §1
# [7] = test system: Human alphaherpesvirus 1; experiment: In vitro antiviral activity against Herpes simplex virus type 1; type: functional, organism-based
# Outline: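 HSV-1 strains tested: KOS and E-377 (both TK+), and the TK-deficient mutant KOSSB in Vero cells. E-377 was assayed by CPE inhibition and plaque reduction under the NIH program. Acyclovir or ganciclovir served as reference.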
# [8] = test system: Anas sp.; experiment: (§3) In vitro antiviral activity against duck hepatitis B virus (DHBV); type: functional, organism-based
# Outline: (§4)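 Virus replication inhibition measured in primary hepatocyte cultures prepared from congenitally DHBV-infected ducks.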
# [9] = test system: Human alphaherpesvirus 2; experiment: In vitro antiviral activity against Herpes simplex virus type 2; type: functional, organism-based; outline: as §1
# [10] = test system: Hepatitis B virus; experiment: as §3; type: functional, organism-based; outline: as §4
Structure (SMILES),IC50 [2],CC50 [4],CC50 [5],also measured
[N-]=[N+]=NC(CI)c1cn(CCC(CO)CO)c(=O)[nH]c1=O (configuration not stated),> 310 µM,,,EC50 [1]: 14.4 µM; IC50 [3]: > 260 µM
[N-]=[N+]=NC(CCl)c1cn(CCC(CO)CO)c(=O)[nH]c1=O (configuration not stated),> 310 µM,> 240 µM,> 260 µM,
[N-]=[N+]=NC(CI)c1cn(COC(CO)CO)c(=O)[nH]c1=O (configuration not stated),> 130 µM,> 240 µM,> 260 µM,EC50 [6]: 2.4 µM
[N-]=[N+]=NC(CBr)c1cn(COC(CO)CO)c(=O)[nH]c1=O (configuration not stated),> 130 µM,> 240 µM,> 260 µM,
[N-]=[N+]=NC(CI)c1cn(COCCO)c(=O)[nH]c1=O (configuration not stated),> 130 µM,> 240 µM,> 260 µM,
[N-]=[N+]=NC(CBr)c1cn(COCCO)c(=O)[nH]c1=O (configuration not stated),> 130 µM,> 240 µM,> 260 µM,
[N-]=[N+]=NC(CCl)c1cn([C@H]2C[C@H](O)[C@@H](CO)O2)c(=O)[nH]c1=O (some centres not stated),,,,EC50 [7]: 0.06 µM; EC50 [6]: 4.5 µM; EC50 [8]: 15 µM; EC50 [9]: 2.9 µM
[N-]=[N+]=NC(CBr)c1cn([C@H]2C[C@H](O)[C@@H](CO)O2)c(=O)[nH]c1=O (some centres not stated),,,,EC50 [8]: 2.6 µM
[N-]=[N+]=NC(CCl)c1cn([C@@H]2O[C@H](CO)[C@@H](O)[C@@H]2O)c(=O)[nH]c1=O (some centres not stated),,,,EC50 [7]: 0.46 µM; EC50 [6]: 0.08 µM; EC50 [1]: 1.45 µM
[N-]=[N+]=NC(CCl)c1cn(COC(CO)CO)c(=O)[nH]c1=O (configuration not stated),> 130 µM,> 240 µM,> 260 µM,
[N-]=[N+]=NC(CCl)c1cn(COCCO)c(=O)[nH]c1=O (configuration not stated),> 130 µM,> 240 µM,> 260 µM,
[N-]=[N+]=NC(CBr)c1cn(CCC(CO)CO)c(=O)[nH]c1=O (configuration not stated),> 270 µM,> 240 µM,> 260 µM,EC50 [1]: 2.7 µM
Nc1nc2c(ncn2COCCO)c(=O)[nH]1 [ACYCLOVIR],,,,EC50 [6]: 2.6 µM
Nc1nc2c(ncn2COC(CO)CO)c(=O)[nH]1 [GANCICLOVIR],156 µM,,,EC50 [1]: 0.23 µM; EC50 [10]: 4 µM
Nc1nc(O)c2ncn(CCC(CO)CO)c2n1 [PENCICLOVIR],,,,EC50 [10]: 0.7 µM
